The values below come from ChEMBL document CHEMBL4823331, “Identification of gp120 Residue His105 as a Novel Target for HIV-1 Neutralization by Small-Molecule CD4-Mimics” (ACS Med Chem Lett, 2021).

Experiment [1] in a line: Inhibition of gp120 (Gln 105 residue) in HIV-1 JR-FL infected in dog Cf2Th-CD4/CCR5 cells assessed as inhibition of viral entry incubated for 30 mins prior to infection and further incubated for 48 to 72 hrs in presence of firefly D-luciferin free acid and ATP by single-round infection luciferase assay. Conditions: Human immunodeficiency virus 1, JR-FL. The format is cell-based. The gist of the method:
(§1)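 Cf2Th canine cells expressing CD4 and CCR5 were infected with the named HIV-1 strain in the presence of compound. IC50 was taken as the concentration giving 50% inhibition of viral infection, reported as mean ± SD. Groups were compared by one-tailed unpaired t test (N = 3).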

Experiment [2] is described as follows: Inhibition of gp120 (His 105 residue) in HIV-1 BG505 infected in dog Cf2Th-CD4/CCR5 cells assessed as inhibition of viral entry incubated for 30 mins prior to infection and further incubated for 48 to 72 hrs in presence of firefly D-luciferin free acid and ATP by single-round infection luciferase assay. The format is cell-based. Conditions: Human immunodeficiency virus 1, BG505, Cf2Th-CD4/CCR5. In a few lines:
as §1

A word on the pIC50: it is the IC50 on a negative log10 scale, so that one unit is a factor of ten.

pIC50: −log10 of the molar value. Bounds are passed on as bounds.

With `CNCc1ccc2c(c1)[C@@H](CCCO)[C@H](CNC(=N)N)[C@H]2NC(=O)C(=O)Nc1ccc(Cl)c(F)c1`, the results for the negative-log IC50 (pIC50) in experiment [1] and in experiment [2] were 5.08 and 3.87, respectively. As to `CCCC[C@@H]1c2cc(CNC)ccc2[C@H](NC(=O)C(=O)Nc2ccc(Cl)c(F)c2)[C@H]1CNC(=N)N`, the negative logarithm of the IC50 (pIC50) in experiment [1] is 4.49. In the case of `CNCc1ccc2c(c1)[C@@H](CCC(O)CO)[C@H](CNC(=N)N)[C@H]2NC(=O)C(=O)Nc1ccc(Cl)c(F)c1` (mixture of isomers), the pIC50 in experiment [1] is 5.08; in experiment [2] it was 3.89. As for `CNCc1ccc2c(c1)[C@@H](CCC(=O)CO)[C@H](CNC(=N)N)[C@H]2NC(=O)C(=O)Nc1ccc(Cl)c(F)c1`, the pIC50 in experiment [1] is 5.30; in experiment [2], 3.78. On the same counts, the results for `CNCc1ccc2c(c1)[C@H](NC(=O)C(=O)Nc1ccc(Cl)c(F)c1)[C@@H](CNC(=N)N)[C@@H]2CCC(O)CO` (stereo not given in full) are 4.71 and < 3.52.

Take `CNCc1ccc2c(c1)[C@@H](CC[C@H](O)CO)[C@H](CNC(=N)N)[C@H]2NC(=O)C(=O)Nc1ccc(Cl)c(F)c1`: in experiment [1], the pIC50 is 4.75. For the compound `CNCc1ccc2c(c1)[C@@H](CC[C@@H](O)CO)[C@H](CNC(=N)N)[C@H]2NC(=O)C(=O)Nc1ccc(Cl)c(F)c1`, the pIC50 in experiment [1] was 4.66. Turning to `CNCc1ccc2c(c1)[C@H](NC(=O)C(=O)Nc1ccc(Cl)c(F)c1)[C@@H](CNC(=N)N)[C@@H]2CCCO`, the negative-log IC50 (pIC50) in experiment [1] is 5.02; in experiment [2], 3.79. Consider `CNCc1ccc2c(c1)[C@H](NC(=O)C(=O)Nc1ccc(Cl)c(F)c1)[C@@H](CNC(=N)N)[C@@H]2CC[C@H](O)CO`, for which, in experiment [1], the negative-log IC50 (pIC50) was 4.56. Consider `C=CCC[C@@H]1c2cc(CNC)ccc2[C@H](NC(=O)C(=O)Nc2ccc(Cl)c(F)c2)[C@H]1CNC(=N)N`, for which the results for the negative logarithm of the IC50 (pIC50) in experiment [1] and in experiment [2] were 5.04 and 3.97, respectively.

Regarding `C=CCC[C@@H]1c2ccc(CNC)cc2[C@H](NC(=O)C(=O)Nc2ccc(Cl)c(F)c2)[C@H]1CNC(=N)N`, the figures for the negative logarithm of the IC50 (pIC50) in experiment [1] and in experiment [2] were 4.79 and < 4.00, respectively.

For the compound `CNCc1ccc2c(c1)C[C@H](CNC(=N)N)[C@H]2NC(=O)C(=O)Nc1ccc(Cl)c(F)c1`, the pIC50 in experiment [1] is 5.05; in experiment [2], 3.65.
